≈ marks a conversion by molar mass, not a printed value.
How the values were obtained:
[1] = organism: Mus musculus; assay: Activation of UTRN promoter in mouse H2K cells assessed as upregulation of UTRN production after 48 hrs by luciferase reporter linked assay; type: functional, cell-based
Summary of the method: (§1)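 H2K myoblasts stably carrying a utrophin (UTRN) promoter–luciferase reporter were plated 24 h before dosing and exposed to compound for 48 h. Luciferase was read by luminescence (Steady-Glo). The primary screen was at 10 μM and the secondary at six concentrations for EC50, both in triplicate. Non-EC50 values are % of the reference upregulator's maximum, given with the concentration at maximum.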

[2] = organism: Mus musculus; assay: Activation of UTRN promoter in mouse H2K cells assessed as upregulation of UTRN production at 10 uM after 72 hrs by RT-PCR analysis; type: functional
Summary of the method: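 H2K cells were seeded at 25000 per well, left 24 h, then dosed for 72 h in 1% DMSO final. Total RNA was extracted and reverse transcribed. qPCR used an amplicon spanning the UTRN exon 3–4 boundary, with β-actin as the endogenous control, and was quantified by ΔΔCT. Values are % UTRN relative to DMSO control (=100), with P value.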

[3] = Half life in mouse liver microsomes; type: ADME, Microsome
[4] = Half life in human liver microsomes; type: ADME, Microsome
[5] = Aqueous solubility of the compound by turbidimetry; type: physicochemical; details: buffer
Summary of the method: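 Turbidimetric aqueous solubility, reported as the final test compound concentration.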

[6] = organism: Mus musculus; assay: Activation of UTRN promoter in mouse H2K cells assessed as upregulation of UTRN production at 10 uM after 48 hrs by luciferase reporter linked assay; type: functional; summary of the method: as §1
[7] = organism: Mus musculus; assay: Activation of UTRN promoter in mouse H2K cells assessed as upregulation of UTRN production at 30 uM after 48 hrs by luciferase reporter linked assay; type: functional; summary of the method: as §1
[8] = organism: Mus musculus; assay: Activation of UTRN promoter in mouse H2K cells assessed as upregulation of UTRN production at 3 uM after 48 hrs by luciferase reporter linked assay; type: functional; summary of the method: as §1
[9] = tested on: Mus musculus; assay: Tmax in CD1 mouse at 10 mg/kg, ip; type: ADME, organism-based; design: dose 10 mg/kg, route intraperitoneal; details: in vivo
Summary of the method: (§2)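 Male CD1 mice were dosed i.p. at 10 mg/kg in 95% PBS containing 0.1% Tween 20 and 5% DMSO. Plasma was sampled at 5–360 or 5–480 min. AUC is in μg.min/mL. Half-life was not calculated where the log concentration–time plot lacked a linear region of at least three points.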

[10] = tested on: Mus musculus; assay: Cmax in CD1 mouse at 10 mg/kg, ip; type: ADME, organism-based; design: dose 10 mg/kg, route intraperitoneal; details: in vivo; summary of the method: as §2
[11] = tested on: Mus musculus; assay: Half life in CD1 mouse at 10 mg/kg, ip; type: ADME, organism-based; design: dose 10 mg/kg, route intraperitoneal; details: in vivo; summary of the method: as §2
[12] = tested on: Mus musculus; assay: AUC in CD1 mouse at 10 mg/kg, ip; type: ADME, organism-based, Plasma; design: dose 10 mg/kg, route intraperitoneal; details: in vivo; summary of the method: as §2
[13] = Tmax in CD1 mouse at 50 mg/kg, ip; type: ADME, organism-based; design: dose 50 mg/kg, route intraperitoneal; details: in vivo
Summary of the method: (§3)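 Male CD1 mice were given 50 mg/kg i.p. in 95% PBS with 0.1% Tween 20 and 5% DMSO. Plasma was sampled at 0.08, 0.25, 0.5, 1, 2, 4, 8 and 24 h in three animals, and values are the mean in ng/mL.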

[14] = Cmax in CD1 mouse at 50 mg/kg, ip; type: ADME, organism-based; design: dose 50 mg/kg, route intraperitoneal; details: in vivo; summary of the method: as §3
[15] = AUC in CD1 mouse at 50 mg/kg, ip; type: ADME, organism-based; design: dose 50 mg/kg, route intraperitoneal; details: plasma; summary of the method: as §3

Structure (SMILES) | EC50 ([1]; Mus musculus, H2K, 48 h) [µM] | Activity [6] [%] | other results
CCS(=O)(=O)c1ccc2oc(-c3ccc(Cl)c(Cl)c3)nc2c1 | 3 |  | Activity [2]: 138.3%; half-life [3]: 1.68 h; half-life [4]: 1.75 h; solubility kinetic [5]: 3 µM (≈ 1.07 µg/mL)
CCS(=O)(=O)c1ccc2oc(-c3cccc(Cl)c3Cl)nc2c1 |  | 40 | 
CCS(=O)(=O)c1ccc2oc(-c3ccc(Cl)cn3)nc2c1 | > 30 |  | 
CCS(=O)(=O)c1ccc2oc(-c3ccco3)nc2c1 | > 30 |  | 
CCS(=O)(=O)c1ccc2oc(-c3cccs3)nc2c1 |  |  | Activity [7]: 29%
CCS(=O)(=O)c1ccc2oc(-c3ccc4c(c3)OCO4)nc2c1 | 4.2 |  | 
CCS(=O)(=O)c1ccc2oc(-c3ccc4ccccc4n3)nc2c1 |  |  | Activity [8]: 59%
CCS(=O)(=O)c1ccc2oc(-c3cc4ccccc4cn3)nc2c1 |  | 63 | 
CCS(=O)(=O)c1ccc2oc(-c3ccc4ncccc4c3)nc2c1 | 1.9 |  | 
CCS(=O)(=O)c1ccc2oc(-c3ccc4sccc4c3)nc2c1 |  | 86 | half-life [4]: 0.983 h
CCS(=O)(=O)c1ccc2oc(-c3ccc4c(c3)CCCC4)nc2c1 |  | 51 | 
CCS(=O)(=O)c1ccc2oc(C3CCc4ccccc4C3)nc2c1 (stereo unspecified) |  | 32 | 
CCS(=O)(=O)c1ccc2oc(-c3ccc4occc4c3)nc2c1 |  | 73 | 
CCS(=O)(=O)c1ccc2oc(-c3ccc4[nH]ccc4c3)nc2c1 |  | 81 | 
CCS(=O)(=O)c1ccc2oc(-c3ccc(-c4ccccc4)cc3)nc2c1 | > 30 |  | 
CCS(=O)(=O)c1ccc2oc(/C=C/c3ccccc3)nc2c1 |  | 53 | 
CCCc1nc2cc(S(=O)(=O)CC)ccc2o1 |  | 14 | 
CCS(=O)(=O)c1ccc2oc(C3CCCCC3)nc2c1 |  | 25 | 
CS(=O)(=O)c1ccc2oc(-c3ccc(Cl)cc3)nc2c1 |  | 53 | 
CC(C)S(=O)(=O)c1ccc2oc(-c3ccc(Cl)cc3)nc2c1 | 10.2 |  | 
CC(C)S(=O)(=O)c1ccc2oc(-c3ccc(Cl)c(Cl)c3)nc2c1 |  | 45 | 
NS(=O)(=O)c1ccc2oc(-c3ccc(Cl)cc3)nc2c1 |  |  | Activity [7]: 60%
CCN(CC)S(=O)(=O)c1ccc2oc(-c3ccc(Cl)cc3)nc2c1 |  | 28 | 
CCS(=O)(=O)c1ccc2nc(-c3ccc(Cl)cc3)oc2c1 | > 30 |  | 
CS(=O)(=O)c1ccc2oc(-c3ccc4ccccc4c3)nc2c1 |  |  | Activity [8]: 95%; half-life [3]: 0.557 h
CCS(=O)(=O)c1ccc2oc(-c3ccccc3Cl)nc2c1 |  |  | Activity [7]: 62%
CCS(=O)(=O)c1ccc2oc(-c3ccccc3)nc2c1 |  | 69 | solubility kinetic [5]: 100 µM (≈ 28.7 µg/mL)
CCS(=O)(=O)c1ccc2oc(-c3ccc4ccccc4c3)nc2c1 [EZUTROMID] | 1.8 |  | EC50 ([1]; h2k): 0.91 µM; Activity [2]: 143%; half-life [3]: 1.36 h; half-life [4]: 1.75 h; Tmax [13]: 0.25 h; Cmax [14]: 1490 ng/mL; AUC [15]: 7000 ng·h/mL; solubility kinetic [5]: 3 µM (≈ 1.01 µg/mL)

Continued, in another order:

EC50 ([1]; Mus musculus, H2K, 48 h) [µM] | Structure (SMILES) | Activity [6] [%] | other results
4 | CC(C)C(=O)Nc1ccc2nc(-c3ccc(Cl)c(Cl)c3)oc2c1 |  | Activity [2]: 111.5%
> 30 | CCS(=O)(=O)c1ccc2oc(-c3cccc(Cl)c3)nc2c1 |  | 
> 10 | CCS(=O)(=O)c1ccc2oc(-c3cccc(Cl)c3F)nc2c1 |  | 
> 30 | CCS(=O)(=O)c1ccc2oc(-c3cnc4ccccc4c3)nc2c1 |  | 
> 30 | CCS(=O)(=O)c1ccc2oc(-c3ccc4nccnc4c3)nc2c1 |  | 
> 30 | CCS(=O)(=O)c1ccc2oc(-c3cccc4ccccc34)nc2c1 |  | 
2.3 | CCS(=O)(=O)c1ccc2oc(-c3ccc4c(c3)CCC4)nc2c1 |  | half-life [4]: 0.333 h
> 30 | CCS(=O)(=O)c1ccc2oc(-c3ccc(Oc4ccccc4)cc3)nc2c1 |  | 
> 30 | CCS(=O)(=O)c1ccc2oc(-c3cccc(Oc4ccccc4)c3)nc2c1 |  | 
> 30 | CCS(=O)(=O)c1ccc2oc(Cc3ccc4ccccc4c3)nc2c1 |  | 
> 30 | CCCS(=O)(=O)c1ccc2oc(-c3ccc(Cl)cc3)nc2c1 |  | 
> 30 | O=S(=O)(O)c1ccc2oc(-c3ccc(Cl)cc3)nc2c1 |  | 
10.6 | CCS(=O)(=O)c1ccc2nc(-c3ccc(Cl)c(Cl)c3)oc2c1 |  | 
5 | CCS(=O)(=O)c1ccc2oc(-c3ccc(Cl)cc3)nc2c1 |  | half-life [3]: 0.51 h; half-life [4]: 1.15 h; Tmax [9]: 5 min; Cmax [10]: 5650 ng/mL; t1/2 [11]: 2.18 h; AUC [12]: 9650 ng·h/mL; solubility kinetic [5]: 10 µM (≈ 3.22 µg/mL)

— ChEMBL document CHEMBL1772981, “Discovery of 2-arylbenzoxazoles as upregulators of utrophin production for the treatment of Duchenne muscular dystrophy” (J Med Chem, 2011)
